# Screening results (PubChem)
# M1 ag: activates the M1 muscarinic receptor. 3% of 64,000 active. CHO-M1 cells, Fluo-4 calcium fluorescence, agonist mode; hits give high values. B-score at 10 µM;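 active = fluorescence rise, raw or as B-score row- and column-corrected plate score, outside the 99.7% band of its plate's samples, either direction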
# M1 antagonist: antagonists of rat M1 muscarinic receptor. P08482. CHO-M1 cells, Fluo-4 calcium, ACh EC80 antagonist mode; hits give low values. B-score at 10 µM. 3.4% of 64,000 active;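 active = calcium fluorescence response, raw or row-and-column corrected B-score, differing from the plate sample mean either way at a set confidence level, mostly lower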
# D1 mod: D1 dopamine receptor (human) allosteric modulation | HEK293 D1, CRE-luciferase, dopamine EC30 potentiation; actives deviate in either direction | P21728 | AID 641 | 5.9% of 58,000 active | B-score at 10 µM;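 active = luminescence count or its row- and column-corrected plate score outside the 99.7% band of the plate's sample wells, on either side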
# Target sequence (P21728 whole entry, looked up): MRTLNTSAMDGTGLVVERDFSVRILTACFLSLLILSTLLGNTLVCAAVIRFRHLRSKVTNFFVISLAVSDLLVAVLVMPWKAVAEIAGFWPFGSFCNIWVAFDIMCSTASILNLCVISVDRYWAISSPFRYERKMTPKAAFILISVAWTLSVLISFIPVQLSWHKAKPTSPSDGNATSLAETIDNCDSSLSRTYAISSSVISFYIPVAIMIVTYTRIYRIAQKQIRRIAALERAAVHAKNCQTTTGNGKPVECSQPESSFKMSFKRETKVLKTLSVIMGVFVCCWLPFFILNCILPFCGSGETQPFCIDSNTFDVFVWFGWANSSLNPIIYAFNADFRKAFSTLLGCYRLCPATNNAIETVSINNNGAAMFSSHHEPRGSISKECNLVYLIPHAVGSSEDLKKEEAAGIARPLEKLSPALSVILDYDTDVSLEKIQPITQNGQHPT
# mHtt clearance: mutant huntingtin protein clearance; HeLa Exon1htt(103Q)mCFP, aggregate imaging; zero = plate's median compound well; inhibition, % at 1.5 µM; 0.42% of 47,000 active; AID 853;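 active = inhibition of aggregate fluorescence above about 70%, also judged a hit by eye on the cell image, limit read from the data, passing the limit was not always enough; inconclusive = no rule stated for this call; inactive = not judged a hit on image review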;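 also: cells exposed to compound for three days before fixation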
# AP complement: orthogonal test for alternative complement pathway inhibitors. Human serum alternative complement pathway, LPS-coated ELISA, C3 deposition; tested in compound mixtures. AID 1235. inhibition, % at 5 µM. 0.08% of 62,000 active;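 active = inhibition above 30% in each of the two pooled mixtures holding the compound, so the lower value exceeds 30%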;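 also: 0% = serum in Mg-EGTA without compound and 100% = EDTA serum blank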
#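 Medium: diluted human serum in Mg2+-EGTA GVB++. Assay system: human serum complement alternative pathway, C3 deposition onto LPS. Also added: Plate-bound LPS. Technique: Anti-C3 ELISA, OD 450 nm. Measure: percent inhibition. Incubation: 1 h at 37 °C. Dosing: 5 µM each compound, pools of ten, 50 µM per pool.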
# D1 mod confirm: confirmation of human D1 dopamine receptor allosteric modulators; shares compounds with D1 mod; HEK293 D1 CRE-luciferase, dopamine EC30 potentiation; hits give high values; luminescence at 10 µM; 88% of 2,200 active; AID 642;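 active = luminescence in either of two replicates above the same-plate mean plus 3 SD of the low-dose dopamine control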
# D1 ag no DA: secondary test of D1 modulators: activity without dopamine | shares compounds with D1 mod | HEK293 D1 CRE-luciferase, luminescence, no dopamine; hits give high values | luminescence at 10 µM | 0.8% of 1,900 active | AID 646; in the data active = luminescence above about 3900
# Isoprot counter: alters isoproterenol CRE-luciferase response in HEK293 cells. shares compounds with D1 mod. HEK293 D1 CRE-luciferase, isoproterenol EC30 counter-screen. calls only at 10 µM. 63% of 2,200 active. AID 647;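 active = luminescence in either replicate above plate mean of wells with a partly effective reference agonist dose plus 3 SD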;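 also: isoproterenol raises cAMP through native beta-adrenoceptor Gs so signal bypasses D1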
# The depositor's hits bear a star; i = inactive; ? = inconclusive; / = not tested or not shown; + = active, no number. Compounds with a hit are over-represented: about 9% of the library has one in this group of screens.
SMILES,M1 ag,M1 antagonist,D1 mod,mHtt clearance,AP complement,D1 mod confirm,D1 ag no DA,Isoprot counter
CC1=C(C(=O)OCC(C)C)C23C(=O)c4ccccc4C2(O1)OC(N)=C3C#N (centres undefined),0.059,-1.1,4.5,/,8,/,/,/
Cc1ccc(N(CC(=O)Nc2ccc3c(c2)OCCO3)S(=O)(=O)c2c(C)n[nH]c2C)cc1,0.49,0.42,-0.32,/,20,/,/,/
CCOC(=O)c1[nH]c2ccc(OCC)cc2c1NC(=O)CN1CCN(c2ccccc2)CC1,-0.22,1.3,-0.45,/,11,/,/,/
COc1cc2c(cc1OC)C(C)N(C(=O)C1COc3ccccc3O1)CC2 (centres undefined),1.3,-0.76,7.3*,/,-13,19292*,1592,+
COC(=O)CCCC(=O)Nc1c(F)c(F)c(F)c(F)c1F,-0.2,-0.08,0.0065,/,10,/,/,/
c1ccn(-c2ncnc3sc4c(c23)CCCC4)c1,0.76,0.27,7.6*,15,-9,13568*,/,+
N#CC1=C(N)N(c2ccccc2)C2=C(C(=O)CCC2)C1c1cccs1 (centres undefined),-0.59,-0.16,3.2*,/,-4,7976*,1556,i
CC(C)(C)n1nnnc1C(c1cccnc1)N(Cc1ccccc1)Cc1cccs1 (centres undefined),/,/,/,-24,/,/,/,/
Fc1cc(Br)ccc1Nc1nc2ccccc2n2nnnc12,0.0032,-0.51,3.1*,/,14,10956*,1572,i
COc1ccc(/C=C(/C#N)c2cccnc2)cc1OC,0.83,0.15,34*,/,13,21544*,1648,+
Cc1ccc(Cn2c(Sc3nccc(C)n3)nc3c2c(=O)[nH]c(=O)n3C)cc1,-0.11,0.41,/,14,5,/,/,/
CNc1nc(SC)nc(N2CCOCC2)n1,-0.3,1.4,11*,40,1,17184*,2056,+
Cc1nnsc1C(=O)Nc1cccc(Cl)c1Cl,/,/,/,-9,/,/,/,/
O=C(Nc1cc(Cl)ccc1N1CCOCC1)c1cnccn1,0.16,0.31,3.1*,-74,0,7880*,1408,i
CCCC1(C(=O)OCC)NC(c2ccc(N(C)C)cc2)C2C(=O)N(c3ccc(OCC)cc3)C(=O)C21 (centres undefined),0.18,0.98,2.9*,-66,14,4600,1488,i
COc1ccc(C(=O)N2CCN=C2SCc2cccnc2)cc1OC,0.14,-0.076,4.8*,-90,22,9852*,1576,+
Cc1c(C(=O)NC(C)C)oc2c1-c1[nH]ncc1CC2,0.47,-0.76,-0.33,3,16,/,/,/
CCCCN(CC)S(=O)(=O)N1CCC(C(=O)NCc2ccc(F)cc2)CC1,-1.6,-0.6,-0.81,/,9,/,/,/
CCSc1oc(-c2cccs2)nc1S(=O)(=O)c1ccccc1,-0.34,-0.36,15*,/,6,18740*,1592,+
CCC1Oc2ccc(C)cc2N(CC(=O)N(Cc2ccc(C)o2)C2CCCC2)C1=O (centres undefined),/,/,/,-28,/,/,/,/
CSc1nc2ccc3nc(NC(=O)c4ccccc4)sc3c2s1,/,/,/,27,/,/,/,/
COc1cc2cc(C)c(SCC(=O)N3CCOCC3)nc2cc1OC,1.1,-0.11,5.7*,0,-3,10104*,1624,+
COc1ccc(Cc2nnc(NC(=O)c3cccs3)s2)cc1,-0.0067,0.4,0.094,/,2,/,/,/
CCCCNC(=O)c1ccc2c(c1)N(CC)C(=O)c1ccccc1S2(=O)=O,0.089,1.4,-0.41,/,7,/,/,/
C=CCN=C(NC#N)SCc1ccccc1Cl,-0.54,-0.36,7.4*,-31,15,8148*,/,i
CC1(C)C(C=C(Cl)Cl)C1C(=O)N1CCN(c2ccccc2)CC1 (centres undefined),-0.89,-1.3,-1.3,32,17,/,/,/
Cc1ccc(S(=O)(=O)NCCCN2CCOCC2)cc1C,-1.1,-0.38,/,1,16,/,/,/
CCOC(=O)CSc1nnc(CSc2nc3sc4c(c3c(=O)[nH]2)CCC4)n1C,0.56,0.054,2.6*,/,18,7200,1740,i
